For orientation: MBC means the smallest concentration meeting the test's criterion for killing. A low value points to more potent killing. Usually MFC stands for the smallest concentration meeting the test's criterion for killing the fungus. The half-life is the time needed for the level to fall by half in the phase considered.

In brackets after ≈: the same amount, converted by molar mass.

Experimental findings from ChEMBL document CHEMBL1770092, “Novel N-chloroheterocyclic antimicrobials” (Bioorg Med Chem Lett, 2011) are described below.

The test system of one series is Escherichia coli. Nature of the series: Antibacterial activity against Escherichia coli ATCC 25922 after 1 hr by modified CLSI M26-A method. The format is functional. The following applies: ATCC 25922, 1 h. A digest of the protocol:
(§1)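 Minimum bactericidal or fungicidal concentration (µg/mL) by modified CLSI M26-A: isotonic buffered saline at pH 4 replaces Mueller–Hinton broth because chlorine reacts with broth components, and exposure is shortened from 24 h at 35 °C to 1 h at room temperature.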

For another series, the system named is Staphylococcus aureus. As to the kind of experiment: Antibacterial activity against Staphylococcus aureus ATCC 29213 after 1 hr by modified CLSI M26-A method. The following applies: ATCC 29213, 1 h. The format is functional. The procedure, abridged:
as §1

In another series the test system is Candida albicans. Nature of the series: Antifungal activity against Candida albicans ATCC 10231 after 1 hr by modified CLSI M26-A method. The format is functional. The following applies: ATCC 10231, 1 h. A digest of the protocol: as §1
The nature of series [1]: Stability of the compound assessed as half life in aqueous buffer at 40 degC.

With `CC1(C)CS(=O)(=O)CC(C)(C)N1Cl`, the minimum bactericidal concentration (MBC) in the series with Escherichia coli stood at 2 µg/mL (≈ 8.86 µM); against Staphylococcus aureus it was 1 µg/mL (≈ 4.43 µM). For the same compound, the minimum fungicidal concentration (MFC) against Candida albicans is 128 µg/mL (≈ 567 µM). Moreover, in series [1], the half-life was over 113 days.

Consider `CC1(C)C(=O)N(CCS(=O)(=O)[O-])C(=O)N1Cl.[Na+]`, for which the MBC in the series on Escherichia coli and against Staphylococcus aureus was 128 µg/mL in each case. The same compound gave a minimum fungicidal concentration (MFC) against Candida albicans of 128 µg/mL. Besides, in series [1], the half-life is 65 days.

Consider `CC1(C)C(=O)N(CCCS(=O)(=O)[O-])C(=O)N1Cl.[Na+]`, for which the minimum bactericidal concentration (MBC) in the series with Escherichia coli is 16 µg/mL; against Staphylococcus aureus it was 32 µg/mL. The MFC in the series with Candida albicans is over 256 µg/mL. The half-life in series [1] was over 14 days.

On to `CC1(C)C(=O)N(CCC[N+](C)(C)C)C(=O)N1Cl.[Cl-]`, for which the MBC in the series with Escherichia coli was 128 µg/mL; in the series with Staphylococcus aureus, over 128 µg/mL. Further, in the series on Candida albicans, the MFC is over 1020 µg/mL. The half-life in series [1] is 4 days.

As to `CC1(C)C(=O)N(CCCCC[N+](C)(C)C)C(=O)N1Cl.[Cl-]`, the MBC against Escherichia coli and against Staphylococcus aureus was 128 µg/mL throughout. In the series with Candida albicans, this compound yielded a minimal fungicidal concentration (MFC) of over 1020 µg/mL. Also, the half-life in series [1] is 22 days.

As to `CC1(C)C(=O)N(CC[n+]2ccccc2)C(=O)N1Cl.[Cl-]`, the half-life in series [1] was 4 days.

As to `CC1(C)C(=O)N(CCS(=O)(=O)CCCS(=O)(=O)[O-])C(=O)N1Cl.[Cs+]`, the minimum bactericidal concentration (MBC) against Escherichia coli is 256 µg/mL; in the series with Staphylococcus aureus, over 256 µg/mL. Besides, the MFC with Candida albicans is over 256 µg/mL. Further, in series [1], the half-life is over 7 days.

For `CN1C(=O)N(Cl)C(C)(C[N+](C)(C)C)C1=O.[Cl-]` (stereo not drawn), the MBC in the series with Escherichia coli stood at 16 µg/mL; in the series with Staphylococcus aureus it was 64 µg/mL. The MFC with Candida albicans was over 256 µg/mL. Also, the half-life in series [1] is 5 days.

Turning to `CC1(C)C(=O)N(CCS(=O)(=O)[O-])CC(=O)N1Cl.[Na+]`, the MBC in the series with Escherichia coli and in the series with Staphylococcus aureus was 128 µg/mL each time. Moreover, in the series with Candida albicans, the minimum fungicidal concentration (MFC) is over 256 µg/mL. Also, in series [1], the half-life was 90 days.

With `CC1(C)C(=O)N(CCO)CC(=O)N1Cl`, the half-life in series [1] was under 1 days.

`CC1(C)CC(CCO)OC(=O)N1Cl` (stereo not drawn): the half-life in series [1] is over 14 days.

Regarding `CC1(C)CN(CCS(=O)(=O)[O-])C(=O)N1Cl.[Na+]`, the MBC was found to be 32 µg/mL against Escherichia coli and 64 µg/mL in the series on Staphylococcus aureus. Further, in the series on Candida albicans, the MFC is over 256 µg/mL. In addition, in series [1], the half-life was over 92 days.

For the compound `CC1(C)CN(CCS(=O)(=O)CCCS(=O)(=O)[O-])C(=O)N1Cl.[Cs+]`, the MBC with Escherichia coli worked out at 64 µg/mL; against Staphylococcus aureus, 32 µg/mL. Further, the half-life in series [1] was over 112 days.

Take `CC(=O)[O-].CC1(C)CN(CC[N+](C)(C)C)C(=O)N1Cl`: the MBC against Escherichia coli came out at 512 µg/mL; in the series with Staphylococcus aureus it was 128 µg/mL. Further, the half-life in series [1] was 126 days.

Turning to `CN1CC(C)(CO)N(Cl)C1=O` (stereo not drawn), the MBC against Escherichia coli and in the series with Staphylococcus aureus was 16 µg/mL (≈ 89.6 µM) in each case. Moreover, in the series with Candida albicans, the MFC is 8 µg/mL (≈ 44.8 µM). The half-life in series [1] is over 58 days.

With `CC1(C)CC([N+](C)(C)C)CC(C)(C)N1Cl.[Cl-]`, the minimum bactericidal concentration (MBC) against Escherichia coli amounted to 16 µg/mL; in the series on Staphylococcus aureus it was 8 µg/mL. For the same compound, the MFC against Candida albicans stood at 256 µg/mL. For the same compound, the half-life in series [1] is 28 days.

Consider `CC1(C)CC(O)CC(C)(C)N1Cl`, for which the MBC against Escherichia coli turned out to be 1 µg/mL (≈ 5.22 µM); against Staphylococcus aureus, 4 µg/mL (≈ 20.9 µM). In the series on Candida albicans, this compound registered an MFC of 32 µg/mL (≈ 167 µM). Further, the half-life in series [1] is 32 days.

With `CC1(C)CC(=O)CC(C)(C)N1Cl`, the minimum bactericidal concentration (MBC) in the series with Escherichia coli turned out to be 1 µg/mL (≈ 5.27 µM); in the series with Staphylococcus aureus, 2 µg/mL (≈ 10.5 µM). Further, the MFC with Candida albicans is 32 µg/mL (≈ 169 µM). In series [1], the half-life is under 1 days.

For `CC1(C)CN(CCO)C(=O)C(C)(C)N1Cl`, the MBC against Escherichia coli was 1 µg/mL (≈ 4.26 µM); in the series on Staphylococcus aureus, 2 µg/mL (≈ 8.52 µM). The MFC in the series on Candida albicans amounted to 8 µg/mL (≈ 34.1 µM).

With `CC1(C)C(=O)N(CCS(=O)(=O)[O-])C(=O)C(C)(C)N1Cl.[Na+]`, the MBC against Escherichia coli and against Staphylococcus aureus was 128 µg/mL each time. Also, the minimum fungicidal concentration (MFC) against Candida albicans was over 256 µg/mL. For the same compound, in series [1], the half-life is 90 days.

Take `CC1(C)C(=O)N(CCCCO)C(C)(C)N1Cl`: the MBC against Escherichia coli and against Staphylococcus aureus was 2 µg/mL (≈ 8.04 µM) each time. This compound registered an MFC against Candida albicans of 256 µg/mL (≈ 1030 µM). Also, the half-life in series [1] was over 92 days.

As for `CC1(C)C(=O)N(CCCS(=O)(=O)[O-])C(C)(C)N1Cl.[Na+]`, the minimum bactericidal concentration (MBC) with Escherichia coli was found to be 4 µg/mL; against Staphylococcus aureus, 16 µg/mL. In the series on Candida albicans, this compound returned a minimal fungicidal concentration (MFC) of 16 µg/mL. For the same compound, the half-life in series [1] is over 249 days.

Take `CC1(C)C(=O)N(CCCCS(=O)(=O)[O-])C(C)(C)N1Cl.[Na+]`: the MBC was 16 µg/mL with Escherichia coli and 8 µg/mL in the series on Staphylococcus aureus. Further, the minimal fungicidal concentration (MFC) against Candida albicans amounted to 32 µg/mL. Further, the half-life in series [1] is over 84 days.

Take `CC1(C)C(=O)N(CCC[N+](C)(C)C)C(C)(C)N1Cl.[Cl-]`: the MBC with Escherichia coli amounted to 4 µg/mL; with Staphylococcus aureus, 2 µg/mL. In the series with Candida albicans, this compound had an MFC of 32 µg/mL. For the same compound, the half-life in series [1] was 111 days.

In the case of `CC1(C)C(=O)N(CCCCC[N+](C)(C)C)C(C)(C)N1Cl.[Cl-]`, the MBC against Escherichia coli and in the series with Staphylococcus aureus was 2 µg/mL each time. Besides, the MFC in the series on Candida albicans was 16 µg/mL. Besides, in series [1], the half-life was over 160 days.
